In experiment [1] the target is Calcium/calmodulin-dependent protein kinase type II subunit gamma (Homo sapiens, UniProt Q13555). Briefly: Inhibition of CAMK2g in human HeLa cells lysate pre incubated for 15 mins followed by ATP acyl phosphate probe addition and measured after 10 mins by LC-MS/MS analysis. In kind it is subcellular. An outline of the steps:
(§1)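 KiNativ profiling in HeLa lysate (5 mg/mL total protein). Lysate incubated 15 min with inhibitor at 50, 10, 2, 0.8 or 0 μM. ATP or ADP acylphosphate probe then added (5 μM final) and reacted 10 min. Reaction stopped with urea and analysed by targeted MS, using up to four fragment ions per kinase peptide-probe conjugate. % inhibition taken against untreated lysate. Run in duplicate.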

For experiment [2], the target named is Tyrosine-protein kinase Fer (Homo sapiens, UniProt P16591). Briefly: Inhibition of FER in human HeLa cells lysate pre incubated for 15 mins followed by ATP acyl phosphate probe addition and measured after 10 mins by LC-MS/MS analysis. In kind it is subcellular.
Tyrosine-protein kinase Fer, sequence (P16591 whole entry): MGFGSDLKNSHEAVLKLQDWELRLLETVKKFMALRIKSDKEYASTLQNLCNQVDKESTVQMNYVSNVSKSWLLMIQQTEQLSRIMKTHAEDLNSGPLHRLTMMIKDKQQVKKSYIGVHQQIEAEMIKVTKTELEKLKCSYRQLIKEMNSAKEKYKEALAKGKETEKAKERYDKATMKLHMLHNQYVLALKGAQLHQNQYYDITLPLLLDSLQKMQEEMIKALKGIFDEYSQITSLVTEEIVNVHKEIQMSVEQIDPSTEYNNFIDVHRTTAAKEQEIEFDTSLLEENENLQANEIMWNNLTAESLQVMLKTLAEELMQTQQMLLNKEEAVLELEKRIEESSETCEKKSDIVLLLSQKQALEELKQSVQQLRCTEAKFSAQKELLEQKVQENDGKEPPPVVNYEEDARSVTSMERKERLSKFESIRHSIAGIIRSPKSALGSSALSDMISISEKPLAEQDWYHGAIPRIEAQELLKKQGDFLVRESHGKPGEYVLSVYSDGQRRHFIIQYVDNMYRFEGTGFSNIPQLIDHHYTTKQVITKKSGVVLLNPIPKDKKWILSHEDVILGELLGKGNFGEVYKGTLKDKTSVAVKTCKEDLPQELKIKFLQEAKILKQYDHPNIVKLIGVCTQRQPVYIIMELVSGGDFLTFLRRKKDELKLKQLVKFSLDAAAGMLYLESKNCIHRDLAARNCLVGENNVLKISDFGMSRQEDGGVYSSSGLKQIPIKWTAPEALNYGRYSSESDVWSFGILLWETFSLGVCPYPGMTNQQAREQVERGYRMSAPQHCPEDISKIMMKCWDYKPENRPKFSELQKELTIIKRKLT
Experiment [3] has as its target Calcium/calmodulin-dependent protein kinase type II subunit delta (Homo sapiens, UniProt Q13557). Put plainly: Inhibition of CAMK2d in human HeLa cells lysate pre incubated for 15 mins followed by ADP acyl phosphate probe addition and measured after 10 mins by LC-MS/MS analysis. It is filed as subcellular. A digest of the protocol:
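KiNativ-type profiling in HeLa lysate (5 mg/mL total protein). Lysate preincubated 15 min with inhibitor at 50, 10, 2, 0.8 or 0 μM, then ATP or ADP acylphosphate probe added (5 μM final) for 10 min. Reaction stopped with urea and analysed by targeted MS, using up to four fragment ions per kinase peptide-probe conjugate. % inhibition calculated against untreated lysate. Duplicate reactions.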

In experiment [4] the target is Cyclin-dependent kinase 2 (Homo sapiens, UniProt P24941). Put plainly: Inhibition of CDK2 K1 site in human HeLa cells lysate pre incubated for 15 mins followed by ADP acyl phosphate probe addition and measured after 10 mins by LC-MS/MS analysis. It is filed as subcellular. An outline of the steps:
as §1

A further experiment addresses Ephrin type-B receptor 4 (Homo sapiens, UniProt P54760). Put plainly: Inhibition of EphB4 in human HeLa cells lysate pre incubated for 15 mins followed by ADP acyl phosphate probe addition and measured after 10 mins by LC-MS/MS analysis. It is filed as subcellular.
For experiment [5], the target named is T1, Serine/threonine-protein kinase D3 (Homo sapiens) (UniProt O94806).
T1 sequence (whole entry): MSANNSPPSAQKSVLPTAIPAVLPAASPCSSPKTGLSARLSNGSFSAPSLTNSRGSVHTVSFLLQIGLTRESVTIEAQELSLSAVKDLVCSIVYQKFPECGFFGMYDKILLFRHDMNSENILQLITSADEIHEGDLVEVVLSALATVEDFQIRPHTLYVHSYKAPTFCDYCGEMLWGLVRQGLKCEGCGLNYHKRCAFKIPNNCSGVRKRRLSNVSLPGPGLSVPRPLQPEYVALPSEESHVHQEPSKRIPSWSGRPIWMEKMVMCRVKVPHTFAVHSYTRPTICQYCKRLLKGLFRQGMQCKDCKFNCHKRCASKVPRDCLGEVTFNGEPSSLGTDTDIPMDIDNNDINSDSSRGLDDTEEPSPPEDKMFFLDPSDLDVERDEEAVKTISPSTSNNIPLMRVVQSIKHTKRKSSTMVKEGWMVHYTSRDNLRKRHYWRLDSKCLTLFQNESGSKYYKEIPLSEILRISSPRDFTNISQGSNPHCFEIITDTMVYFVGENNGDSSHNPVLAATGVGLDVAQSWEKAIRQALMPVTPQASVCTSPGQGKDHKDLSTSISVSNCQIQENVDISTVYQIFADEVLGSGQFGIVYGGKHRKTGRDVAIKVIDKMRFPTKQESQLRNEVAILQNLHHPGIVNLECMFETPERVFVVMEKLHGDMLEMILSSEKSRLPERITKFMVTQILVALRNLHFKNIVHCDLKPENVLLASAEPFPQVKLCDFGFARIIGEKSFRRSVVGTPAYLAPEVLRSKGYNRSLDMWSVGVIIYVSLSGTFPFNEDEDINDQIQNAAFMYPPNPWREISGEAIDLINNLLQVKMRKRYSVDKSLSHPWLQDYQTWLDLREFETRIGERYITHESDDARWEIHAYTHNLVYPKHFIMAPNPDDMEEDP
Briefly: Inhibition of PKD3 in human HeLa cells lysate at 50 uM pre incubated for 15 mins followed by ADP acyl phosphate probe addition and measured after 10 mins by LC-MS/MS analysis relative to control. It is filed as subcellular. Particulars: time 25.0 min.

Experiment [6] in a line: Inhibition of PCTAIRE2/3 in human HeLa cells lysate at 50 uM pre incubated for 15 mins followed by ADP acyl phosphate probe addition and measured after 10 mins by LC-MS/MS analysis relative to control. The note with it: 25 min, condition cancer.
Experiment [7] has as its target Phosphatidylinositol 4-kinase beta (Homo sapiens, UniProt Q9UBF8). Put plainly: Inhibition of PIK4CB in human HeLa cells lysate at 10 uM pre incubated for 15 mins followed by ATP acyl phosphate probe addition and measured after 10 mins by LC-MS/MS analysis relative to control. It is filed as subcellular. Particulars: time 25.0 min.
Experiment [8] concerns the target T2, Mitogen-activated protein kinase kinase kinase 7 (Homo sapiens) (UniProt O43318).
T2 sequence (whole entry): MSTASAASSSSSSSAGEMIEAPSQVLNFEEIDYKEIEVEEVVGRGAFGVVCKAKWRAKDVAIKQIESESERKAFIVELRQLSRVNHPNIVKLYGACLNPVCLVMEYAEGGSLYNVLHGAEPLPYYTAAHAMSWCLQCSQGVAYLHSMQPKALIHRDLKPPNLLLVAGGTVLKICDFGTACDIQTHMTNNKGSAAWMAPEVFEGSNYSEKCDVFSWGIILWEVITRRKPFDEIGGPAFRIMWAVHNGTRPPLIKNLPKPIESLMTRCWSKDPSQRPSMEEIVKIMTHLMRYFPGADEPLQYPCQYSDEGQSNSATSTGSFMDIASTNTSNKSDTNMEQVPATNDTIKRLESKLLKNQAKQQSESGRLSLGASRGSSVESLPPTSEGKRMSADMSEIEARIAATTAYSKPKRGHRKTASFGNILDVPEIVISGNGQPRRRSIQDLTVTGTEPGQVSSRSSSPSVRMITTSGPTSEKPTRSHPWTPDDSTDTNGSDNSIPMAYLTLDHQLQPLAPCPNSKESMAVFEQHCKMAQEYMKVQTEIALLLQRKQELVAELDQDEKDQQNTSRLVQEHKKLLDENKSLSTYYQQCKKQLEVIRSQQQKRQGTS
Briefly: Inhibition of TAK1 in human HeLa cells lysate at 10 uM pre incubated for 15 mins followed by ATP acyl phosphate probe addition and measured after 10 mins by LC-MS/MS analysis relative to control. It is filed as subcellular. Particulars: time 25.0 min.

The target of experiment [9] is Ribosomal protein S6 kinase alpha-3 (Homo sapiens, UniProt P51812). Briefly: Inhibition of RSK2 domain 2 in human HeLa cells lysate at 2 uM pre incubated for 15 mins followed by ATP acyl phosphate probe addition and measured after 10 mins by LC-MS/MS analysis relative to control. In kind it is subcellular. The note with it: time 25.0 min.
Ribosomal protein S6 kinase alpha-3, sequence (P51812 whole entry, the tested form may be a part): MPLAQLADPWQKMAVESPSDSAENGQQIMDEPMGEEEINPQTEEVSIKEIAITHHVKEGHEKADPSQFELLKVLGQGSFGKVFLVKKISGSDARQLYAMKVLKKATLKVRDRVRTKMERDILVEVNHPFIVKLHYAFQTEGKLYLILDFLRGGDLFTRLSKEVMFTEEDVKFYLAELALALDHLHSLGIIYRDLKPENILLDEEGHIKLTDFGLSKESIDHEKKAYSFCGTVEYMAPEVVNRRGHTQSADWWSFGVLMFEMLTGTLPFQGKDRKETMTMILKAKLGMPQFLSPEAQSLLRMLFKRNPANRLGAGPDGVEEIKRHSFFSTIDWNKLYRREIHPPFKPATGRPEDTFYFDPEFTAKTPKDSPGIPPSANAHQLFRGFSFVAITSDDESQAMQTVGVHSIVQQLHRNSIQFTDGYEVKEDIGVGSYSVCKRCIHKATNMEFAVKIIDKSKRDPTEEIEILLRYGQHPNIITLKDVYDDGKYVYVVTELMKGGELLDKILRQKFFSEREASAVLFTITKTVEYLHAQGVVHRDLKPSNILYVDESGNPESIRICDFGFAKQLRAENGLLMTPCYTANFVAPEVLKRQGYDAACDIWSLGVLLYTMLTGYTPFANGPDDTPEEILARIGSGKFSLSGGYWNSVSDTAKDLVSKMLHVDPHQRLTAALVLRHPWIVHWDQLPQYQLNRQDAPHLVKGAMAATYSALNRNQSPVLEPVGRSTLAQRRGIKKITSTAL
For experiment [10], the target named is Tyrosine-protein kinase Lyn (Homo sapiens, UniProt P07948). Briefly: Inhibition of LYN in human HeLa cells lysate at 2 uM pre incubated for 15 mins followed by ATP acyl phosphate probe addition and measured after 10 mins by LC-MS/MS analysis relative to control. In kind it is subcellular. Particulars: time 25.0 min.
Tyrosine-protein kinase Lyn, sequence (P07948 2-512 limits assumed): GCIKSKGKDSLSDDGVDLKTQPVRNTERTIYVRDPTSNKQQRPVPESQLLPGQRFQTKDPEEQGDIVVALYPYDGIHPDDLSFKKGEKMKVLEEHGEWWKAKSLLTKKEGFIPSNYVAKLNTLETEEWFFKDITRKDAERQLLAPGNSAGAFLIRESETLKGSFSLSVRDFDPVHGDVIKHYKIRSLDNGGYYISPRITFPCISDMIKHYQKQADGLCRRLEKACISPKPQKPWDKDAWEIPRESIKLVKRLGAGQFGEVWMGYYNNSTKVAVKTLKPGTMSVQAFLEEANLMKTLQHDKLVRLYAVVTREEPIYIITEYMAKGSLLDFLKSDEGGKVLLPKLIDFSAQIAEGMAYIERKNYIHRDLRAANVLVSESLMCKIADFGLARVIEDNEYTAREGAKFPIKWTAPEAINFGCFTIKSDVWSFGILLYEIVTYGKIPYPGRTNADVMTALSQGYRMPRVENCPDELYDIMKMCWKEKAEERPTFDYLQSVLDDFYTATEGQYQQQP

The source of these data is ChEMBL document CHEMBL5661979, “Pharmacological inhibition of BMK1 suppresses tumor growth through promyelocytic leukemia protein” (Cancer Cell, 2010).

Phosphatidylinositol 4-kinase beta, sequence (Q9UBF8 2-816 limits assumed): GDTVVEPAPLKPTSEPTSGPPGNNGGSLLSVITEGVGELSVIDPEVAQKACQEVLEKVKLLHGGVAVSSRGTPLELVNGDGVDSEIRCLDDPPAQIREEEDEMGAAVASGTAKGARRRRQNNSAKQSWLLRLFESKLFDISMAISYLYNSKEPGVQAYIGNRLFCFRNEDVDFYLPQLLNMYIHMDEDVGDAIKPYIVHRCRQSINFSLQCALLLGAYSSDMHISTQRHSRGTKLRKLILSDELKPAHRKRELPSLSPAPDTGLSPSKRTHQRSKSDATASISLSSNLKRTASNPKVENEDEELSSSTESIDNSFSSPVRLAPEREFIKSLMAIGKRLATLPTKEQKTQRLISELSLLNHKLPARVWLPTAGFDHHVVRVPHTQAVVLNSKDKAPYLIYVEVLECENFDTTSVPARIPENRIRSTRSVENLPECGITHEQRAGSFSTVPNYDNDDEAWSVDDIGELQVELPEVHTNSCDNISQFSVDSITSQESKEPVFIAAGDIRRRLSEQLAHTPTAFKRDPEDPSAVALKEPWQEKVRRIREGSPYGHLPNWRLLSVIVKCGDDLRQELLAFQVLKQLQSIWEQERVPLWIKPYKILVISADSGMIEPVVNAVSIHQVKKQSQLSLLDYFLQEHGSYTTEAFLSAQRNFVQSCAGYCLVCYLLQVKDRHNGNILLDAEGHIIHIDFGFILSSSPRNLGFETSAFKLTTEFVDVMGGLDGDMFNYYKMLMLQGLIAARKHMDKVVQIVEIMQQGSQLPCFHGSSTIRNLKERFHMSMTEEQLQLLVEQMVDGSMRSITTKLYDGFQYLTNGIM
Calcium/calmodulin-dependent protein kinase type II subunit gamma, sequence (Q13555 whole entry, the tested form may be a part): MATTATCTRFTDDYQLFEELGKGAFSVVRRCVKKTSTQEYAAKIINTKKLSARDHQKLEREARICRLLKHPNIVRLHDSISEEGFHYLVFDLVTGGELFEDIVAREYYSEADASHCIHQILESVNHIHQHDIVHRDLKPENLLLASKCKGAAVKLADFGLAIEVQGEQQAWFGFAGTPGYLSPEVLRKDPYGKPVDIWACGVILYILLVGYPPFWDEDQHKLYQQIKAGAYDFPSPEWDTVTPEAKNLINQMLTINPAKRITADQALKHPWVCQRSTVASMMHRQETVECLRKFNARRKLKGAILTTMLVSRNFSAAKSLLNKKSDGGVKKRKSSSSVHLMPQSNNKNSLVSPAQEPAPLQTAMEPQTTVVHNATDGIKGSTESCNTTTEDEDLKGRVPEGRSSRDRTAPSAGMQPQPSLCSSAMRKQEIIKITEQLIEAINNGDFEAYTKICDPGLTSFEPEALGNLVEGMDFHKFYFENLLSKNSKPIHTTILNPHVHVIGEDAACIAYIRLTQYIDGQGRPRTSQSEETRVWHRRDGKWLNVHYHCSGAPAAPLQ
Calcium/calmodulin-dependent protein kinase type II subunit delta, sequence (Q13557 whole entry, the tested form may be a part): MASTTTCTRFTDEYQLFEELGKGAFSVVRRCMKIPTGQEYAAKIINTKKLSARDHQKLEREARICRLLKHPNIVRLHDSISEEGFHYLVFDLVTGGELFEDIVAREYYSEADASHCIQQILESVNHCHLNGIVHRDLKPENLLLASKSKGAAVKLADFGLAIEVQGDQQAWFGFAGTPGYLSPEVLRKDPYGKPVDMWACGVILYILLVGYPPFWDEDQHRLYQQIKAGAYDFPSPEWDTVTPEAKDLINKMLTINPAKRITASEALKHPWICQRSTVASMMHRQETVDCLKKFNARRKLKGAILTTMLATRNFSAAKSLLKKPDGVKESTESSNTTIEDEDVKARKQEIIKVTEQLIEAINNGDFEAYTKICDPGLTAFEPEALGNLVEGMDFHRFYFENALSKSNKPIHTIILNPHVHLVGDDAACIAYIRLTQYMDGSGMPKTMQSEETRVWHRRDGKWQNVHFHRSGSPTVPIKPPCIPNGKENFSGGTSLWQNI
Ephrin type-B receptor 4, sequence (P54760 whole entry): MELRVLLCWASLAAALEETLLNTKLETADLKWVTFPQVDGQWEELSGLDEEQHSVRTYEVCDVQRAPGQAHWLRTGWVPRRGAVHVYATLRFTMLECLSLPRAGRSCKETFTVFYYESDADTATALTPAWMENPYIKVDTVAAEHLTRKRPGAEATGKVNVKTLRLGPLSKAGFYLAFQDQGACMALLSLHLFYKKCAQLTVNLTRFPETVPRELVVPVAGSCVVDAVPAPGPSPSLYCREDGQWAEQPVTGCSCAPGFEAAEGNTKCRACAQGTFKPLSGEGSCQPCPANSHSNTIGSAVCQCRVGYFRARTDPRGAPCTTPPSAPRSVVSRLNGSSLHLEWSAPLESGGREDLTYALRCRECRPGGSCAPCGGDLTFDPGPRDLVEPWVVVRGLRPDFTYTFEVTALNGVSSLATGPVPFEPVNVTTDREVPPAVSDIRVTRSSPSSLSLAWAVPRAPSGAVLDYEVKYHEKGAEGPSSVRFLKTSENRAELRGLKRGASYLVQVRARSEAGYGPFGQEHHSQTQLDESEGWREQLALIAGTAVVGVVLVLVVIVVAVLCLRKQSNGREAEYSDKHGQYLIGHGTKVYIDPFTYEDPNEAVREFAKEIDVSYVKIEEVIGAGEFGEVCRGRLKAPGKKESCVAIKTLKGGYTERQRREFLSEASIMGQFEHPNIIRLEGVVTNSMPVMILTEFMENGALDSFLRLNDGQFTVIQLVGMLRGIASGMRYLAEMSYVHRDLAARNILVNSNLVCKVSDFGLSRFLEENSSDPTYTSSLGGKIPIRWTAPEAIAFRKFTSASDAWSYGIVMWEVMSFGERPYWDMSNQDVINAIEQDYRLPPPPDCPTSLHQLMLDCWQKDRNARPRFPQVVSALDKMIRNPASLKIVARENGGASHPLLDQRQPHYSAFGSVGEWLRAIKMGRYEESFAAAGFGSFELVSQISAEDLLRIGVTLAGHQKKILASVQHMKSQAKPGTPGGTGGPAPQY

With `CCOc1cc(N2CCC(O)CC2)ccc1Nc1ncc2c(n1)N(C)c1ccccc1C(=O)N2C`, the IC50 (in experiment [1]; in [2]; in experiment [3]; in experiment [4]; at Ephrin type-B receptor 4) was > 50 µM throughout. Moreover, the inhibition in experiment [5] was -0.5%; in experiment [7], 25.8%; in [8], 21.2%; in [9], -9.6%; in experiment [10], -6.3%. For the same compound, in experiment [6], the inhibition at 50 µM is -8.7%.
